Shown are actives, neighbours in structure and some others; about 3.1% of the full set was active somewhere.
SENP6 block: blocks the human protease SENP6 | Q9GZR1 | Recombinant SENP6 catalytic domain, aminoluciferin luminescence | inhibition, % at 10 µM | 330,000 tested, 1.8% active;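 active means inhibition above about 50% at the single tested dose, limit read from the data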;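 further: plate controls were DMSO wells with enzyme for no effect and DMSO wells lacking enzyme for full effect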
Target sequence (Q9GZR1 628-1112 limits assumed): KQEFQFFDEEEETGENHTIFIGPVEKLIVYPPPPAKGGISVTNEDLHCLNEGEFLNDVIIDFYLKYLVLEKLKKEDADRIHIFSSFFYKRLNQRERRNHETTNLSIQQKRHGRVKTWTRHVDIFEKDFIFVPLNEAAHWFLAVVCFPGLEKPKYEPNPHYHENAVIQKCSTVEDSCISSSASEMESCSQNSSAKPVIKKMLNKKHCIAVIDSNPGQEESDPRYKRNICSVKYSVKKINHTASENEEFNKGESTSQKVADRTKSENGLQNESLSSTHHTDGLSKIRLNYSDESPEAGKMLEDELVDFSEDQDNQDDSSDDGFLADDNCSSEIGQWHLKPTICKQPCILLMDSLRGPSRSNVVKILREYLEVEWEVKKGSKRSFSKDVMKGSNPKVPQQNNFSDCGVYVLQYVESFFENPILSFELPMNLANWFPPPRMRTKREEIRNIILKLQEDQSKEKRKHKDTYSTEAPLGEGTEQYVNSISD
SENP8 block-1: blocks the human protease SENP8. AID 2540. Q96LD8. inhibition, % at 10 µM. purified SENP8, Z-RLRGG-aminoluciferin cleavage, luminescence. 330,000 tested, 1.2% active; in the data active means inhibition above about 50%
UBC13 inh: human UBC13 polyubiquitination inhibition | P61088 | UBC13 polyubiquitin chain formation, TR-FRET | inhibition, % at 20 µM | 330,000 tested, 0.47% active; in the data active means inhibition above about 45%, passing the limit was not always enough
SENP7 inh: SENP7 protease inhibition; Q9BQF6; recombinant SENP7, Z-RLRGG-aminoluciferin luminescence, 40 min; inhibition, % at 5 µM; 330,000 tested, 1.5% active; AID 434973;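 active means inhibition above about 50% at the single test dose, limit read from the data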;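 further: plate controls were DMSO with enzyme for no effect and no enzyme buffer wells for full effect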
Apaf-1 inh: human Apaf-1 inhibition | O14727 | reconstituted apoptosome caspase-3 activity, DEVD-Rh110 fluorescence | inhibition, % at 20 µM | 330,000 tested, 0.71% active; active means inhibition of at least 40% at 20 µM;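 further: plate controls were DMSO wells for no effect and DEVD-CHO caspase inhibitor wells for full effect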
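Material: cell-free apoptosome with Apaf-1, procaspase-3 and caspase-9; Buffer or medium: Hepes pH 7.5 with detergent and BSA; Reagent: cytochrome c trigger plus (Z-DEVD)2-Rh110 caspase-3 substrate; Times: compound with Apaf-1, dATP, procaspase-3 30 min, then 50 min reaction, room temperature; Technique: Rh110 fluorescence intensity.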
SENP8 block-2: inhibitors of human SENP8 protease; Q96LD8; inhibition, % at 20 µM; 360,000 tested, 0.64% active; recombinant SENP8, Nedd8 substrate fluorescence; in the data active means inhibition mostly above about 40%, no sharp cut-off; inactive means mostly below about 27%
SENP8 confirm: confirmation of human SENP8 protease inhibitors; shares compounds with SENP7 inh; 6,200 tested, 40% active; inhibition, % at 12.5 µM; Recombinant SENP8, Z-RLRGG-aminoluciferin luminescence, 60 min; AID 488912;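 active means mean inhibition across replicates above about 50%, limit read from the data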
SENP6 conf: human SENP6 inhibition, confirmed | shares compounds with SENP7 inh | recombinant SENP6, Z-RLRGG-aminoluciferin luminescence | inhibition, % at 12.5 µM | 6,200 tested, 58% active
SENP7 confirm: human SENP7 inhibition, confirmed | shares compounds with SENP7 inh | recombinant SENP7, Z-RLRGG-aminoluciferin luminescence, 40 min | inhibition, % at 12.5 µM | 6,200 tested, 69% active | AID 488917
Casp3 SENP sel: caspase-3 inhibition (SENP selectivity assay). shares compounds with SENP7 inh. purified caspase-3, Z-DEVD-aminoluciferin luminescence, 60 min. inhibition, % at 12.5 µM. 6,200 tested, 60% active. AID 488918;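 active means mean inhibition above about 50%, limit read from the data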;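 further: plate controls were enzyme with DMSO for no effect and wells without caspase-3 for full effect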
Luc interf: luminescence interference (SENP counter-screen); shares compounds with SENP7 inh; Pre-incubated SENP8/Z-RLRGG-aminoluciferin, luciferase luminescence interference; inhibition, % at 12.5 µM; 6,200 tested, 39% active;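 active means mean inhibition above about 50% when retested at one dose, limit read from the data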;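 further: plate controls were DMSO wells with completed reaction for no effect and substrate without enzyme for full effect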
* marks the source's active call; other numbers are inactive results.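 How the source made its calls, unless noted: active means mean inhibition above about 50% in the one-dose retest (limit read from the data); inactive means the rest.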

For c1ccc(-c2cnc(-c3ccccc3)nc2)cc1 the results were SENP6 block 73*, SENP8 block-1 62*, UBC13 inh -1, SENP7 inh 90*, Apaf-1 inh -2, SENP8 block-2 3, SENP8 confirm 11, SENP6 conf 17, SENP7 confirm 7, Casp3 SENP sel 9 and Luc interf 8.
For CCOC(=O)c1[nH]c2ccc(C)cc2c1N the results were SENP6 block 50*, SENP8 block-1 24, UBC13 inh -6, SENP7 inh -2, Apaf-1 inh -11, SENP8 block-2 -310, SENP8 confirm 54*, SENP6 conf 54*, SENP7 confirm 88*, Casp3 SENP sel 82* and Luc interf 72*.
`COc1ccc(-c2cc(-c3ccccc3)c(C#N)c(S(C)(=O)=O)n2)cc1` gave SENP6 block 4, SENP8 block-1 -1, UBC13 inh 38, SENP7 inh 1, Apaf-1 inh 31 and SENP8 block-2 inactive.
For C=CCOc1cccn2c(N(C)C(=O)c3ccccc3F)c(CC)nc12 the results were SENP8 block-2 14.
CCc1ccc(C(O)c2ncc(-c3cccc4ccccc34)[nH]2)cc1 (stereo not drawn) was read as SENP8 block-2 -382.
For O=C1Nc2cc(C(=O)NCCCN3CCOCC3)ccc2S/C1=C/c1ccccc1F the results were SENP6 block 10, SENP8 block-1 -1, UBC13 inh 11, SENP7 inh 1, Apaf-1 inh 21 and SENP8 block-2 -44.
Screening O=C(Nc1ccc2c(c1)OCO2)c1cccc(F)c1 returned SENP6 block 79*, SENP8 block-1 46, UBC13 inh 2, SENP7 inh 76*, Apaf-1 inh -3, SENP8 block-2 13, SENP8 confirm 54*, SENP6 conf 54*, SENP7 confirm 87*, Casp3 SENP sel 82* and Luc interf 70*.
Screening O=C(N/N=C/c1ccc(OC(=O)c2ccccc2Cl)cc1)c1ccccn1 returned SENP6 block 4, SENP8 block-1 5, UBC13 inh -4, SENP7 inh 71*, Apaf-1 inh -2, SENP8 block-2 -7, SENP8 confirm 12, SENP6 conf 11, SENP7 confirm 15, Casp3 SENP sel 29 and Luc interf 10.
For COc1ccc(S(=O)(=O)Nc2cccc3c2O[C@H](CN(C)Cc2ccncc2)[C@@H](C)CN([C@H](C)CO)C3=O)cc1 the results were SENP6 block 0, SENP8 block-1 -6, UBC13 inh 5, SENP7 inh 8, Apaf-1 inh 4 and SENP8 block-2 29.
For O=C(NNc1nc2ccccc2o1)c1ccccc1 the results were SENP6 block 64*, SENP8 block-1 53*, UBC13 inh 4, SENP7 inh 0, Apaf-1 inh -4, SENP8 block-2 2, SENP8 confirm 16, SENP6 conf 69*, SENP7 confirm 48, Casp3 SENP sel 71* and Luc interf 44.
N/C(=N\N=C\c1ccc(O)cc1)c1nonc1N was read as SENP6 block 93*, SENP8 block-1 95*, UBC13 inh -3, SENP7 inh 98*, Apaf-1 inh 8, SENP8 block-2 7, SENP8 confirm 97*, SENP6 conf 98*, SENP7 confirm 102*, Casp3 SENP sel 98* and Luc interf 96*.
COc1ccc(/C=C/C(=O)NC(=S)N2CCOCC2)cc1 was read as SENP6 block 70*, SENP8 block-1 46, UBC13 inh 0, SENP7 inh 70*, Apaf-1 inh 4, SENP8 block-2 -2, SENP8 confirm 62*, SENP6 conf 56*, SENP7 confirm 83*, Casp3 SENP sel 80* and Luc interf 67*.
`Cc1ccc(C)c(S(=O)(=O)C(C#N)c2nc3ccccc3nc2N2CCOCC2)c1` (stereo not drawn) gave SENP6 block 0, SENP8 block-1 -3, UBC13 inh -22, SENP7 inh 5, Apaf-1 inh 25 and SENP8 block-2 -70.
`O=C(Nc1cccc([N+](=O)[O-])c1)c1ccc2c(c1)OCCO2` gave SENP6 block 72*, SENP8 block-1 63*, UBC13 inh 0, SENP7 inh 75*, Apaf-1 inh -1, SENP8 block-2 8, SENP8 confirm 68*, SENP6 conf 70*, SENP7 confirm 93*, Casp3 SENP sel 72* and Luc interf 80*.
Cc1cccc(-c2n[nH]nc2C2=CC(=O)CC(C)(C)C2)c1 was read as SENP8 block-2 -4.
Cc1cccc(N2CCN(C(=O)COc3noc4nc(C)cc(C)c34)CC2C)c1 (stereo not drawn) was read as SENP8 block-2 -5.
`Nc1c(S(=O)(=O)c2cccs2)c2nc3ccccc3nc2n1CCc1ccccc1` gave SENP6 block 53*, SENP8 block-1 31, UBC13 inh -24, SENP7 inh 27 and Apaf-1 inh 71*.
Screening C[C@@H]1Cc2[nH][nH]c(=O)c2[C@H](c2ccc(Cl)cc2)O1 returned SENP8 block-2 27.
Screening O=C1CCOc2cc(OCc3ccccc3)ccc21 returned SENP6 block 94*, SENP8 block-1 88*, UBC13 inh 6, SENP7 inh 95*, Apaf-1 inh 6, SENP8 block-2 8, SENP8 confirm 94*, SENP6 conf 94*, SENP7 confirm 101*, Casp3 SENP sel 94* and Luc interf 93*.
Screening CCc1nc2c(OCC(=O)C(C)(C)C)cccn2c1N(C)C(=O)C(C)C returned SENP8 block-2 9.
`Cc1ccc(-n2nnc(-c3cccnc3Cl)n2)cc1` gave SENP6 block 74*, SENP8 block-1 52*, UBC13 inh -1, SENP7 inh 76*, Apaf-1 inh 3, SENP8 block-2 12, SENP8 confirm 36, SENP6 conf 52*, SENP7 confirm 42, Casp3 SENP sel 38 and Luc interf 17.
